A short description of data set [1]: Cytotoxicity against human PC3 cells overexpressing NQO1 assessed as reduction in cell viability after 72 hrs by MTT assay. It counts as functional, cell-based. Conditions: PC-3, 72 h. Background: Formazan colour is commonly taken as a measure of viable cells.
The nature of data set [2]: Cytotoxicity against human MDA-MB-435 cells overexpressing NQO1 assessed as reduction in cell viability after 72 hrs by MTT assay. It is filed as functional, cell-based. As to conditions: MDA-MB-435, 72 h. The gist of the method:
(§1)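 Cancer lines from NCI, grown in RPMI 1640 with 10% FBS, 2 mM L-glutamine, penicillin/streptomycin, 37 °C, 5% CO2; seeded 0.1 × 10^6 cells/well (HL-60) or 0.7 × 10^5 cells/well (solid tumours). Compounds in DMSO, final 0.1% v/v; DMSO vehicle as negative control.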

Data set [3] is described as follows: Cytotoxicity against NQO1-deficient human HL60 cells assessed as reduction in cell viability after 72 hrs by MTT assay. Conditions: HL-60, 72 h. It is filed as functional, cell-based. The gist of the method: as §1
The next data set is filed under the species Mus musculus. The experiment in a line: Cytotoxicity against NQO1-deficient mouse L929 cells assessed as reduction in cell viability after 72 hrs by MTT assay. It is filed as toxicity, cell-based. Conditions: l929.
The nature of data set [4]: Cytotoxicity against NQO1-deficient chinese hamster V79 cells assessed as reduction in cell viability after 72 hrs by MTT assay. It is filed as toxicity, cell-based, Cricetulus griseus. As to conditions: v79.
Data set [5] in a line: Cytotoxicity against human HCT116 cells expressing NQO1 assessed as reduction in cell viability after 72 hrs by MTT assay. It is filed as functional, cell-based. As to conditions: HCT-116, 72 h. The method, boiled down: as §1
Data set [6] can be described thus: Cytotoxicity against human SF295 cells overexpressing NQO1 assessed as reduction in cell viability after 72 hrs by MTT assay. It counts as functional, cell-based. Conditions: SF-295, 72 h.
Data set [7] in a line: Cytotoxicity against human OVCAR8 cells overexpressing NQO1 assessed as reduction in cell viability after 72 hrs by MTT assay. It is filed as functional, cell-based. Conditions: OVCAR-8, 72 h. The method, boiled down:
as §1

The nature of data set [8]: Cytotoxicity against NQO1-deficient human PBMC assessed as reduction in cell viability after 72 hrs by MTT assay. As to conditions: for pIC50: pbmc. It counts as toxicity, cell-based.
Data set [9] concerns HL-60. The experiment in a line: Selectivity index, ratio of IC50 for NQO1-deficient chinese hamster V79 cells to IC50 for NQO1-deficient human HL60 cells. It is filed as functional. The method, boiled down: (§2)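 Selectivity index is IC50 in the normal cells divided by IC50 in the cancer line. Normal cells: V79 and L929 in DMEM, PBMC in RPMI with phytohaemagglutinin. Cancer lines in RPMI with 10% FBS, seeded at 0.1 × 10^6 (HL-60) or 0.7 × 10^5 cells/well (solid tumors). Absorbance 550 nm; nonlinear regression.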

Data set [10] in a line: Selectivity index, ratio of IC50 for NQO1-deficient human PBMC to IC50 for human MDA-MB-435 cells overexpressing NQO1. The gist of the method:
as §2

Another data set relates to PC-3. The data set is described as follows: Selectivity index, ratio of IC50 for NQO1-deficient human PBMC to IC50 for human PC3 cells overexpressing NQO1. The gist of the method:
as §2

In data set [11] the test system is L929. The experiment in a line: Selectivity index, ratio of IC50 for NQO1-deficient mouse L929 cells to IC50 for human PC3 cells overexpressing NQO1. The method, boiled down: as §2
Data set [12] deals with V79. The data set is described as follows: Selectivity index, ratio of IC50 for NQO1-deficient chinese hamster V79 cells to IC50 for human PC3 cells overexpressing NQO1. The gist of the method: as §2
Data set [13] has as its system V79. The experiment in a line: Selectivity index, ratio of IC50 for NQO1-deficient chinese hamster V79 cells to IC50 for human MDA-MB-435 cells overexpressing NQO1. The gist of the method:
as §2

The test system of data set [14] is L929. The experiment in a line: Selectivity index, ratio of IC50 for NQO1-deficient mouse L929 cells to IC50 for human MDA-MB-435 cells overexpressing NQO1. The method, boiled down:
as §2

Data set [15] deals with L929. The data set is described as follows: Selectivity index, ratio of IC50 for NQO1-deficient mouse L929 cells to IC50 for human SF295 cells overexpressing NQO1. The method, boiled down:
as §2

In data set [16] the test system is SF-295. The experiment in a line: Selectivity index, ratio of IC50 for NQO1-deficient human PBMC to IC50 for human SF295 cells overexpressing NQO1. The method, boiled down: as §2
Data set [17] deals with HL-60. The data set is described as follows: Selectivity index, ratio of IC50 for NQO1-deficient human PBMC to IC50 for NQO1-deficient human HL60 cells. The method, boiled down:
as §2

Data set [18] relates to L929. The data set is described as follows: Selectivity index, ratio of IC50 for NQO1-deficient mouse L929 cells to IC50 for NQO1-deficient human HL60 cells. It counts as functional. The method, boiled down: as §2
Data set [19] relates to SF-295. The data set is described as follows: Selectivity index, ratio of IC50 for NQO1-deficient chinese hamster V79 cells to IC50 for human SF295 cells overexpressing NQO1. The method, boiled down: as §2
The next data set relates to OVCAR-8. The data set is described as follows: Selectivity index, ratio of IC50 for NQO1-deficient human PBMC to IC50 for human OVCAR8 cells overexpressing NQO1. The gist of the method:
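Selectivity index is IC50 in the normal cells divided by IC50 in the cancer line. All IC50s come from 72 h MTT assays. Normal cells: V79 and L929 in DMEM, PBMC in RPMI with phytohaemagglutinin. Cancer lines in RPMI with 10% FBS, seeded at 0.1 × 10^6 (HL-60) or 0.7 × 10^5 cells/well (solid tumors). Absorbance 550 nm; nonlinear regression.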

In data set [20] the test system is L929. The data set is described as follows: Selectivity index, ratio of IC50 for NQO1-deficient mouse L929 cells to IC50 for human OVCAR8 cells overexpressing NQO1. The method, boiled down:
as §2

pIC50: −log10 of the molar value.

For orientation: pIC50 means −log10 of the IC50, conventionally taken in molar units. As a reminder, the IC50 is the point on the concentration scale where inhibition reaches its midpoint.

Regarding `O=C1C2=C(C(=O)c3ccccc31)[C@H](c1ccccc1)[C@@H](n1cc(C[Se]c3ccccc3)nn1)CO2`, the pIC50 in data set [1] was 5.11; in [2] it was 5.17; in [3], 5.08; in the data set listed under Mus musculus it was 5.15; in data set [4] it was 5.17; in [5] it was 5.14. Also, the pIC50 in data set [6] was 5.25.

For the compound `C#Cc1cccc(NC2C3=C(OC2(C)C)C(=O)c2ccccc2C3=O)c1` (stereo unspecified), the pIC50 is 5.29 in data set [1]; 5.41 in data set [2]; 5.15 in data set [7]; 5.59 in [3]; 5.22 in [4]; 5.19 in [8]. Moreover, the pIC50 is 5.34 in [5] and less than 4.84 in data set [6].

In the case of `C#Cc1cccc(NC2CC(C)(C)OC3=C2C(=O)c2ccccc2C3=O)c1` (stereo unspecified), the pIC50 (in data set [1]; in data set [2]; in data set [7]; in [3]; in the data set listed under Mus musculus; in data set [4]) was less than 4.85 each time. The pIC50 in data set [8], in [5] and in [6] was less than 4.85 in each case.

On to `CC1(C)CCC2=C(O1)c1ccccc1C(=O)C2=O` [LAPACHONE], for which the pIC50 in data set [2] was 6.60; in data set [8] it was less than 4.69; in data set [5], 6.06; in data set [6], 6.02.

Take `CC1(C)OC2=C(C(=O)C(=O)c3ccccc32)C(N=[N+]=[N-])[C@@H]1Br` (stereo partly specified): the “Ratio IC50” value came to 1.6 with HL-60 [9]; 2.3 in data set [10]; 2.1 in the data set with PC-3; 1.2 in the data set with L929 [11]; 1.4 in the data set with V79 [12]; 1.5 in the data set with V79 [13]. Besides, the “Ratio IC50” value came out at 1.3 with L929 [14]; 1 in the data set with L929 [15]; 1.8 in the data set on SF-295 [16]; 2.5 in the data set on HL-60 [17]; 1.4 in the data set on L929 [18]. Further, the pIC50 in [1] is 5.77; in data set [2], 5.81; in data set [7], 5.65; in the data set listed under Mus musculus, 5.69; in data set [4] it was 5.62; in data set [5] it was 5.61. Moreover, in data set [8] (human), the IC50 at 72 h turned out to be 3.58 µM.

Turning to `O=C1C(Cl)=C(NCc2cn(C[Se]c3ccccc3)nn2)C(=O)c2ccccc21`, the pIC50 in [1] is 5.65; in data set [2] it was 5.70; in data set [7], 5.59; in the data set filed under Mus musculus it was 5.46; in data set [4], 5.60; in [8] it was 5.20. The pIC50 was 5.49 in data set [5] and 5.53 in [6].

With `CC1(C)CC(N=[N+]=[N-])C2=C(O1)C(=O)c1ccccc1C2=O` (stereo unspecified), the “Ratio IC50” value with HL-60 [9] worked out at 2.2; in the data set on SF-295 [19] it was 1.7; with OVCAR-8, 4.1; with L929 [15], 2; with SF-295 [16] it was 2.9; in the data set with HL-60 [17], 3.6. Besides, the results for the “Ratio IC50” value in the data set with L929 [18] and in the data set on L929 [20] were 2.4 and 2.7, respectively. Moreover, the pIC50 in data set [1] is 5.67; in [2] it was 5.57; in data set [7] it was 5.83; in [3] it was 5.78; in the data set listed under Mus musculus it was 5.38; in [4] it was 5.44. Further, the pIC50 in data set [8] was 5.21; in [5], 5.53.

Regarding `CC1(C)CC(n2cc(C[Se]c3ccccc3)nn2)C2=C(O1)C(=O)c1ccccc1C2=O` (stereo unspecified), the pIC50 is 5.41 in [1]; 5.59 in [7]; 5.26 in data set [3]; 5.35 in data set [8]; 5.65 in data set [5]; 5.38 in data set [6].

As for `CC1(C)CC(Nc2cccc(-c3cn(C[Se]c4ccccc4)nn3)c2)C2=C(O1)C(=O)c1ccccc1C2=O` (stereo unspecified), the “Ratio IC50” value in the data set with HL-60 [9] was found to be 1.8; with SF-295 [19] it was 1.9; in data set [10], 2.8; in the data set on V79 [13], 2.4; in the data set on L929 [14], 2.2; with L929 [15], 1.7. Moreover, the figures for the “Ratio IC50” value with HL-60 [17] and in the data set on L929 [18] were 2 and 1.6, respectively. Further, the pIC50 in data set [1] was 5.59; in data set [2] it was 5.83; in data set [7], 5.51; in data set [3] it was 5.70; in the data set listed under Mus musculus, 5.48; in data set [4] it was 5.44. The pIC50 in [8] was 5.38; in [5] it was 5.31; in data set [6], 5.73.

In the case of `[N-]=[N+]=NC1=CC(=O)c2ccccc2C1=O`, the pIC50 in data set [1] is 5.67; in data set [2], 5.63; in data set [7], 5.45; in the data set filed under Mus musculus, 5.29; in [4], 5.24; in data set [8], 5.06. In addition, the pIC50 in data set [5] is 5.37; in data set [6], 5.47.

For the compound `CC1(C)OC2=C(C(=O)C(=O)c3ccccc32)C1N=[N+]=[N-]` (stereo unspecified), the pIC50 in data set [1] is 5.76; in data set [7], 5.87; in the data set listed under Mus musculus it was 5.57; in [4], 5.49; in [5], 6.05.

In the case of `CC1(C)OC2=C(C(=O)c3ccccc3C2=O)C1n1cc(C[Se]c2ccccc2)nn1` (stereo unspecified), the pIC50 in [1] was 5.53; in data set [2] it was 5.67; in [7], 5.55; in data set [3], 5.80; in the data set filed under Mus musculus, 5.42; in data set [4] it was 5.39. For the same compound, the pIC50 was 5.49 in data set [8], 5.60 in [5] and 5.58 in data set [6].

Regarding `O=C1C2=C(C(=O)c3ccccc31)[C@H](c1cccc3ccccc13)[C@@H](n1cc(C[Se]c3ccccc3)nn1)CO2`, the pIC50 (in [1]; in [2]; in data set [7]; in data set [3]; in the data set filed under Mus musculus; in [4]) was less than 5.06 throughout. Besides, the pIC50 in [8], in data set [5] and in [6] was less than 5.06 each time.

In the case of `O=C1C=C(n2cc(C[Se]c3ccccc3)nn2)C(=O)c2ccccc21`, the pIC50 (in data set [1]; in data set [2]; in data set [7]; in data set [3]; in the data set listed under Mus musculus; in [4]) was less than 4.90 in each case. Further, the pIC50 in data set [8], in [5] and in data set [6] was less than 4.90 each time.

As to `CC1(C)OC2=C(C(=O)c3ccccc3C2=O)C1N=[N+]=[N-]` (stereo unspecified), the negative logarithm of the IC50 (pIC50) is 5.39 in data set [1]; 5.60 in data set [2]; 5.45 in data set [7]; 5.65 in data set [3]; 5.43 in the data set filed under Mus musculus; 5.50 in [8]. Also, the values for the pIC50 in [5] and in data set [6] were 5.48 and 5.52, respectively.

The values above are taken from ChEMBL document CHEMBL3865784 (Eur J Med Chem, 2016).
